Data published in ChEMBL document CHEMBL1145606, “Discovery of amino-acetonitrile derivatives, a new class of synthetic anthelmintic compounds” (2008).

Assays:
Assay type in all cases: functional
Haemonchus contortus [1] = experiment: Anthelmintic activity against benzimidazole-resistant Haemonchus contortus isolate by larva development assay
Summary of the method: (§1)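 Larval development assay: test compounds were embedded in an agar-based nutritive medium that supports development from eggs to third-stage larvae (L3). Plates were incubated for 6 days at 28 °C and 80% relative humidity, and egg hatching and larval development were recorded. Values are means of three experiments.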

[2] = system: Trichostrongylus colubriformis; experiment: Anthelmintic activity against Trichostrongylus colubriformis infected in gerbils assessed as reduction in worm count at 1 mg/kg, sc; set-up: scale not given: the % may be the effect or the level left; conditions: route subcutaneous
Summary of the method: (§2)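 Gerbils (Meriones unguiculatus) were artificially infected with H. contortus larvae 6 days, or T. colubriformis larvae 5 days, before treatment. They were then dosed orally or subcutaneously, and controls received a placebo formulation. Three days post-treatment the animals were sacrificed and dissected for worm recovery.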

[3] = system: Trichostrongylus colubriformis; experiment: Anthelmintic activity against levamisole-resistant Trichostrongylus colubriformis isolate by larva development assay; summary of the method: as §1
[4] = system: Trichostrongylus colubriformis; experiment: Anthelmintic activity against Trichostrongylus colubriformis infected in gerbils assessed as reduction in worm count at 1 mg/kg, po; set-up: scale not given: the % may be the effect or the level left; summary of the method: as §2
Haemonchus contortus [5] = experiment: Anthelmintic activity against Haemonchus contortus infected in gerbils assessed as reduction in worm count at 1 mg/kg, sc; set-up: scale not given: the % may be the effect or the level left; conditions: route subcutaneous; summary of the method: as §2
Haemonchus contortus [6] = experiment: Anthelmintic activity against Haemonchus contortus infected in gerbils assessed as reduction in worm count at 1 mg/kg, po; set-up: scale not given: the % may be the effect or the level left; summary of the method: as §2
Haemonchus contortus [7] = experiment: Anthelmintic activity against Haemonchus contortus infected in gerbils assessed as reduction in worm count at 10 mg/kg, po; set-up: scale not given: the % may be the effect or the level left; summary of the method: as §2
[8] = system: Trichostrongylus colubriformis; experiment: Anthelmintic activity against Trichostrongylus colubriformis infected in gerbils assessed as reduction in worm count at 10 mg/kg, po; set-up: scale not given: the % may be the effect or the level left; summary of the method: as §2
[9] = system: Trichostrongylus colubriformis; experiment: Anthelmintic activity against Trichostrongylus colubriformis infected in gerbils assessed as reduction in worm count at 3.2 mg/kg, po; set-up: scale not given: the % may be the effect or the level left; summary of the method: as §2
Haemonchus contortus [10] = experiment: Anthelmintic activity against Haemonchus contortus infected in gerbils assessed as reduction in worm count at 3.2 mg/kg, po; set-up: scale not given: the % may be the effect or the level left; summary of the method: as §2

| SMILES | EC100 (Haemonchus contortus [1]) [ppm] | EC100 [3] [ppm] | other results |
| --- | --- | --- | --- |
| CC(C#N)(COc1cc(C#N)ccc1C(F)(F)F)NC(=O)c1ccc(SC(F)(F)F)cc1 (stereo not given) | 0.01 | 0.032 | Activity [2]: 84%; Activity [4]: 100%; Activity (Haemonchus contortus [5]): 99%; Activity (Haemonchus contortus [6]): 100% |
| CC(C#N)(COc1ccccc1Cl)NC(=O)c1cccc(OC(F)(F)F)c1 (stereo not given) | >10 | 10 |  |
| C[C@](C#N)(COc1cc(C#N)ccc1C(F)(F)F)NC(=O)c1ccc(SC(F)(F)F)cc1 [MONEPANTEL] | 0.0032 | 0.01 |  |
| Cc1ccc(C(=O)NC(C)(C#N)COc2ccccc2Cl)cc1 (stereo not given) | >10 | >10 |  |
| CC(C#N)(COc1ccccc1Cl)NC(=O)c1ccccc1C(F)(F)F (stereo not given) | >10 | >10 |  |
| CC(C#N)(COc1ccccc1C(F)(F)F)NC(=O)c1ccc(OC(F)(F)F)cc1 (stereo not given) | 0.01 | 0.01 | Activity (Haemonchus contortus [7]): 98%; Activity [8]: 97% |
| CC(C#N)(COc1cc(F)c(F)cc1C(F)(F)F)NC(=O)c1ccc(SC(F)(F)F)cc1 (stereo not given) | 0.032 | 0.032 | Activity [2]: 90%; Activity [4]: 98%; Activity (Haemonchus contortus [5]): 73%; Activity (Haemonchus contortus [6]): 84% |
| CC(C#N)(COc1c(F)cc(F)cc1F)NC(=O)c1ccc(OC(F)(F)F)cc1 (stereo not given) | >10 | >10 |  |
| CC(C#N)(COc1ccc(F)cc1Cl)NC(=O)c1ccc(OC(F)(F)F)cc1 (stereo not given) | 0.032 | 0.032 | Activity [9]: 77%; Activity (Haemonchus contortus [10]): 98% |
| CC(C#N)(COc1ccc(Cl)cc1Cl)NC(=O)c1ccc(OC(F)(F)F)cc1 (stereo not given) | 0.1 | 0.1 | Activity (Haemonchus contortus [7]): 94%; Activity [8]: 100% |
| CC(C#N)(COc1cc(F)c(F)cc1C(F)(F)F)NC(=O)c1ccc(OC(F)(F)F)cc1 (single isomer, unassigned; (-)) | 0.0032 | 0.01 |  |
| CC(C#N)(COc1ccccc1C(F)(F)F)NC(=O)c1ccc(-c2ccccc2)cc1 (stereo not given) | >10 | >10 |  |
| CC(C#N)(COc1cccc(F)c1)NC(=O)c1ccc(OC(F)(F)F)cc1 (stereo not given) | 0.32 | 1 |  |
| CC(C#N)(COc1ccc(C#N)cc1C(F)(F)F)NC(=O)c1ccc(SC(F)(F)F)cc1 (stereo not given) | 0.032 | 0.032 | Activity [2]: 86%; Activity [4]: 98%; Activity (Haemonchus contortus [5]): 92%; Activity (Haemonchus contortus [6]): 90% |
| CC(C#N)(COc1cc(F)c(F)cc1Br)NC(=O)c1ccc(OC(F)(F)F)cc1 (stereo not given) | 0.01 | 0.032 | Activity [9]: 97%; Activity (Haemonchus contortus [10]): 100% |
| CC(C#N)(COc1ccccc1C(F)(F)F)NC(=O)c1ccccc1 (stereo not given) | 10 | >10 |  |
| c1ccc2[nH]c(-c3cscn3)nc2c1 [THIABENDAZOLE] | 10 | 1 |  |
| CC(C#N)(COc1cc(F)ccc1Br)NC(=O)c1ccc(OC(F)(F)F)cc1 (stereo not given) | 0.01 | 0.1 | Activity [9]: 99%; Activity (Haemonchus contortus [10]): 90% |
| CC(C#N)(COc1ccccc1)NC(=O)c1ccc(C(F)(F)F)cc1 (stereo not given) | >10 | >10 |  |
| CC(C#N)(COc1cccc(Cl)c1Cl)NC(=O)c1ccc(C(F)(F)F)cc1 (stereo not given) | 0.1 | 0.1 | Activity (Haemonchus contortus [7]): 84%; Activity [8]: 67% |
| CC(C#N)(COc1cc(F)c(F)cc1C(F)(F)F)NC(=O)c1ccc(OC(F)(F)F)cc1 (single isomer, unassigned; (+)) | 1 | 3.2 |  |

| SMILES | EC100 (Haemonchus contortus [1]) [ppm] | EC100 [3] [ppm] | other results |
| --- | --- | --- | --- |
| CC(C#N)(COc1cc(F)c(F)cc1C(F)(F)F)NC(=O)c1ccc(C(F)(F)F)cc1 (stereo not given) | 0.032 | 0.032 | Activity [2]: 90%; Activity [4]: 91%; Activity (Haemonchus contortus [5]): 94%; Activity (Haemonchus contortus [6]): 89% |
| CC(C#N)(COc1ccc(C#N)cc1C(F)(F)F)NC(=O)c1ccc(OC(F)(F)F)cc1 (stereo not given) | 0.032 | 0.1 | Activity [2]: 97%; Activity [4]: 98%; Activity (Haemonchus contortus [5]): 91%; Activity (Haemonchus contortus [6]): 95% |
| CC(C#N)(COc1ccccc1Br)NC(=O)c1ccc(OC(F)(F)F)cc1 (stereo not given) | 0.032 | 0.032 | Activity (Haemonchus contortus [7]): 97%; Activity [8]: 99% |
| CC(C#N)(COc1ccccc1F)NC(=O)c1ccc(C(F)(F)F)cc1 (stereo not given) | 1 | 1 |  |
| CC(C#N)(COc1cc(C#N)ccc1C(F)(F)F)NC(=O)c1ccc(C(F)(F)F)cc1 (stereo not given) | 0.032 | 0.1 | Activity [2]: 72%; Activity [4]: 87%; Activity (Haemonchus contortus [5]): 90%; Activity (Haemonchus contortus [6]): 97% |
| CC(C#N)(COc1ccccc1Cl)NC(=O)c1ccc(Cl)cc1 (stereo not given) | 0.32 | 0.32 |  |
| CC(C#N)(COc1ccccc1Cl)NC(=O)c1ccc(OC(F)(F)F)cc1 (stereo not given) | 0.032 | 0.032 |  |
| CC(C#N)(COc1ccccc1C(F)(F)F)NC(=O)c1ccc(SC(F)(F)F)cc1 (stereo not given) | 0.032 | 0.032 | Activity (Haemonchus contortus [7]): 77%; Activity [8]: 99% |
| CC(C#N)(COc1cc(F)ccc1Cl)NC(=O)c1ccc(OC(F)(F)F)cc1 (stereo not given) | 0.01 | 0.032 | Activity [9]: 79%; Activity (Haemonchus contortus [10]): 92% |
| CC(C#N)(COc1c(Cl)cccc1Cl)NC(=O)c1ccc(C(F)(F)F)cc1 (stereo not given) | >10 | >10 |  |
| CC(C#N)(COc1ccc(C#N)cc1C(F)(F)F)NC(=O)c1ccc(C(F)(F)F)cc1 (stereo not given) | 0.1 | 0.1 | Activity [4]: 91%; Activity (Haemonchus contortus [6]): 97% |
| CC(C#N)(COc1ccccc1Cl)NC(=O)c1ccc(C(F)(F)F)cc1 (stereo not given) | 0.032 | 0.032 | Activity (Haemonchus contortus [7]): 88%; Activity [8]: 19% |
| CC(C#N)(COc1cc(F)c(F)cc1C(F)(F)F)NC(=O)c1ccc(OC(F)(F)F)cc1 (stereo in doubt; 19) | 0.01 | 0.032 | Activity [2]: 75%; Activity [4]: 73%; Activity (Haemonchus contortus [5]): 99%; Activity (Haemonchus contortus [6]): 99% |
| c1ccc([C@H]2CN3CCSC3=N2)cc1 [LEVAMISOLE] | 0.32 | 10 |  |
| CC(C#N)(COc1ccccc1Cl)NC(=O)c1ccc(F)cc1 (stereo not given) | 3.2 | 1 |  |
| CC(C#N)(COc1ccc(C(F)(F)F)cc1)NC(=O)c1ccc(C(F)(F)F)cc1 (stereo not given) | >10 | >10 |  |
| C[C@@](C#N)(COc1cc(C#N)ccc1C(F)(F)F)NC(=O)c1ccc(SC(F)(F)F)cc1 | 10 | >10 |  |
| CC(C#N)(COc1cc(C#N)ccc1C(F)(F)F)NC(=O)c1ccc(OC(F)(F)F)cc1 (stereo not given) | 0.01 | 0.032 | Activity [2]: 75%; Activity [4]: 85%; Activity (Haemonchus contortus [5]): 97%; Activity (Haemonchus contortus [6]): 95% |
| CC(C#N)(COc1ccccc1Cl)NC(=O)c1ccc(C(F)(F)F)cc1F (stereo not given) | 0.32 | 0.32 |  |
| CC(C#N)(COc1cc(Cl)ccc1Cl)NC(=O)c1ccc(OC(F)(F)F)cc1 (stereo not given) | 0.01 | 0.032 | Activity [9]: 89%; Activity (Haemonchus contortus [10]): 68% |
| CCc1ccccc1OCC(C)(C#N)NC(=O)c1ccc(OC(F)(F)F)cc1 (stereo not given) | 0.32 | 0.32 |  |
